Reference: ChEMBL document CHEMBL4017491, “Phthalazino[1,2-b]quinazolinones as p53 Activators: Cell Cycle Arrest, Apoptotic Response and Bak-Bcl-xl Complex Reorganization in Bladder Cancer Cells” (J Med Chem, 2017)
The source made the active and inactive calls. The calls are words filed in the database; no cut-off is given here.

Columns and labels:
T-24 [1] = assay: Cell cycle arrest in human T24 cells assessed as accumulation at sub-G1 phase at 1 to 10 uM after 48 hrs by propidium iodide staining based FACS analysis; type: functional
Outline: (§1)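 Cells treated with 1−10 μM for 48 h, trypsinized, and fixed in 70% ethanol. Stained with 50 μg/mL propidium iodide and phase distribution analyzed by flow cytometry. Mean ± SD from three independent measurements.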

J82 = assay: Cell cycle arrest in human J82 cells assessed as accumulation at G2 phase at 5 uM after 48 hrs by propidium iodide staining based FACS analysis (reference value: 10.92 %); type: functional; outline: as §1
[2] = molecular target: Cellular tumor antigen p53 (Homo sapiens) (UniProt P04637); assay: Activation of p53 in human T24 cells assessed as p53 phosphorylation after 24 hrs by Western blot analysis; type: cell-based
Cellular tumor antigen p53 (Homo sapiens), sequence (P04637 whole entry, looked up): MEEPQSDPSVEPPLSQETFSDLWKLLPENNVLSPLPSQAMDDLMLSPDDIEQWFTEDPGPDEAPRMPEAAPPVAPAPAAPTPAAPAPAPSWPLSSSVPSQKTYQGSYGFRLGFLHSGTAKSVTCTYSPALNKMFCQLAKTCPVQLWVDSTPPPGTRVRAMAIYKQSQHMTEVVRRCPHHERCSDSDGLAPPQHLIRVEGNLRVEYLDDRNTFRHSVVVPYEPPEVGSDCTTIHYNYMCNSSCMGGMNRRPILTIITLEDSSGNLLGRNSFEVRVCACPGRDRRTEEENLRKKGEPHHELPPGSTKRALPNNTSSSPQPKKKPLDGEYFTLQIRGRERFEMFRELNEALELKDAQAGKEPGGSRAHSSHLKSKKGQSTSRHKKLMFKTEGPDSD
Outline: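 T24 cells, 3 × 10^5 per well, grown to 85−95% confluence, then exposed to 0−10 μM for 24 h. Whole-cell extracts in sample buffer run on SDS-polyacrylamide gels and transferred to nitrocellulose. Blots probed with primary antibodies and AP-linked anti-rabbit IgG, detected by ECL. Blots stripped and reprobed for β-actin as loading control.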

T-24 [3] = assay: Induction of apoptosis in human T24 cells assessed as live cells at 1 uM by Annexin V-FITC/propidium iodide based flow cytometric analysis (reference value: 89.5%); type: functional
Mus musculus = assay: Toxicity in BALB/C nude mouse xenografted with human HepG2 cells at 6 to 12 mg/kg, ip administered every 2 days for 16 days; type: organism-based; conditions: in vivo
Outline: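 Male BALB/C nude mice with HepG2 flank xenografts, n = 6/group. Given ip 6 or 12 mg/kg every 2 days in 5% DMSO/saline; vehicle and HCPT 6 mg/kg as controls. Clinical signs, food intake and body weight monitored; tumour size and weight measured three times weekly.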

T-24 [4] = assay: Effect on cell cycle distribution in human T24 cells assessed as late apoptotic cells at 1 uM after 1 hr by Annexin V-FITC/propidium iodide staining based FACS analysis relative to control; type: functional

In the case of `CN(C)CCNc1nn2c(=O)c3cc(Br)ccc3nc2c2ccccc12`, the Activity (T-24 [1]) is reported as “Active”, the Activity (J82) is reported as 38.21% and the Activity [2] is reported as “Dose-dependent effect”. The Activity (T-24 [3]) was 83.7%, the Activity (Mus musculus) was “Non-Toxic” and the Activity (T-24 [4]) was 0%.
